Compound activity from PubChem BioAssay.
Only some compounds are listed: those with a hit (about 3.4% of all), similar ones and a draw of the others.
Cl transport mod: KCC2 cotransporter modulators, thallium flux, primary screen, cell-based, HEK293 KCC2, FluoZin-2 fluorescence, MLSMR; Solute carrier family 12 member 5 (Homo sapiens), Q9H2X9; KCC2 cells, thallium flux FluoZin-2 fluorescence; B-score of Tl+ flux slope (higher = more flux/activation; lower = inhibition) at 10 µM; actives 2.2% (n = 190,000);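 active = thallium flux slope and its plate-corrected score both differing from the plate sample mean at a set confidence after two filtering rounds, in either direction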;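 also: slope of fluorescence scaled to starting intensity during 10 to 20 s after thallium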
Target sequence (Q9H2X9 whole entry, looked up): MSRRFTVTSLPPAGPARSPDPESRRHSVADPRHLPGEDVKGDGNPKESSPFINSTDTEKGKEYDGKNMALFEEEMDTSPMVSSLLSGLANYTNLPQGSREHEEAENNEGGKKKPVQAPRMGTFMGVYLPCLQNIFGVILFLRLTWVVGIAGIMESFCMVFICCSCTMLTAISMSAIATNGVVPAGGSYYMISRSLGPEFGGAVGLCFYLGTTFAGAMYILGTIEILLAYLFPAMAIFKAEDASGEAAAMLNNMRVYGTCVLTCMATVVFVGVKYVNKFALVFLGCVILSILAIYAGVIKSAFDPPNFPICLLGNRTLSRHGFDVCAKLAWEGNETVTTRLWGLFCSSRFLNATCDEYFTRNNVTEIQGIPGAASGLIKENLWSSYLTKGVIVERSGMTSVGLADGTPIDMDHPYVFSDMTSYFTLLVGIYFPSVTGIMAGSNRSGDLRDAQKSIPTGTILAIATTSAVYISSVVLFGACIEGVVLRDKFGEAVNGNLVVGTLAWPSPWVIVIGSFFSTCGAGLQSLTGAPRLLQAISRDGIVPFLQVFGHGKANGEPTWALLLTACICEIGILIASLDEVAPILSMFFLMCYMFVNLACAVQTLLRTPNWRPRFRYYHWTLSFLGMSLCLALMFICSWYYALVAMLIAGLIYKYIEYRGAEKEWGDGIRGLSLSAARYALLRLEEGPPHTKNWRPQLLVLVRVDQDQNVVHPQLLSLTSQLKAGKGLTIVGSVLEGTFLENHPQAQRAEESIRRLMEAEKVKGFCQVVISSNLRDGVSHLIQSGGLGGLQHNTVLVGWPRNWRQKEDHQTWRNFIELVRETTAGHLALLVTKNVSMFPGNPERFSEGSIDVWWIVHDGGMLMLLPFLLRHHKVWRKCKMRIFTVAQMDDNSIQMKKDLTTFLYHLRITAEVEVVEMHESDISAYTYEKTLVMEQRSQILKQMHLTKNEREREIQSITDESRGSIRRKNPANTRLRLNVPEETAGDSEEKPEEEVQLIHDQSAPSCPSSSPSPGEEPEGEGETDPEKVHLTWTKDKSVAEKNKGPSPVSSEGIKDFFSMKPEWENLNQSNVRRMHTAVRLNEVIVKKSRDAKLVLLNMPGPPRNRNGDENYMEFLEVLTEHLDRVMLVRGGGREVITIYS
Mdm2 ligase inh: MDM2-luciferase reporter signal enhancers, primary screen, MDM2 E3 ligase inhibitor project, cell-based, luminescence, 1536-well; cell-based MDM2 ubiquitination luciferase reporter, 2 h; 0 = plate control, 100 = twice control, blank-subtracted; signal enhancement, % at 5 µM; E3 ubiquitin-protein ligase Mdm2 (Homo sapiens), Q00987; actives 0.11% (n = 210,000);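 active = signal enhancement of 30% or more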;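 also: luminescence tracks abundance of the self-degrading MDM2-luciferase fusion protein; higher signal means inhibition of MDM2 E3 ligase activity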
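system = mammalian cells stably expressing self-ubiquitinating, self-degrading MDM2 E3–luciferase fusion | quantity = 2000 cells per well seeded | incubation = 4 h cell settling then 2 h compound exposure, 37 °C | signal = SteadyLite luminescence, 15 min reagent step | benchmarks = plate control and blank wells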
PKD1 kinase inh: inhibitors of human PKD1 kinase, biochemical, fluorescence polarization; Serine/threonine-protein kinase D1 (Homo sapiens), Q15139; PKD1 kinase fluorescence polarization assay; inhibition, % (no concentration beside the values); actives 0.056% (n = 200,000); AID 797, 2007; in the data active = inhibition above about 50%
p97 inhibitor: inhibitors of human p97 ATPase, primary screen, biochemical | actives 0.42% (n = 220,000) | Transitional endoplasmic reticulum ATPase (Homo sapiens), P55072 | recombinant p97 ATPase, Kinase-Glo ATP luminescence, 3 h | inhibition, % at 8 µM; in the data active = inhibition above about 15%;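 also: 0% = DMSO vehicle and 100% = wells lacking enzyme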
Redox H2O2 prof: compounds producing H2O2 with reducing agent – biochemical, NIH compound library profiling, artefact control for MLSCN library redox annotation, primary screen | DTT-dependent redox cycling H2O2, phenol red/HRP absorbance; 100% = 100 µM peroxide control, 0% = buffer | activation, % at 10 µM | actives 0.03% (n = 200,000) | AID 878, 2007;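 active = activation of at least 50% relative to the plate's high and low controls in the primary single-dose screen; inactive = activation below 50%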;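 also: compound incubated with DTT at 0.8 mM final as the reducing agent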
ROMK primary: ROMK potassium channel modulators, primary screen, cell-based, thallium flux, MLSMR library; actives 2% (n = 130,000); B-score at 10 µM; Tet-inducible ROMK, thallium flux fluorescence; actives lie on both sides;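 active = signal ratio slope over the read window, or its plate-corrected B-score, at least 3 SD from the plate mean, either direction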;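 also: B-score of the F/F0 ratio slope over 7 to 12 s after thallium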
KCC2 secondary: KCC2 modulators in sodium-free buffer, confirmation, cell-based, HEK293 KCC2, thallium flux, secondary assay; shares compounds with Cl transport mod; FluoZin2 fluorescence; hits give high values; normalised thallium flux (F/F0 slope) at 10 µM; actives 15% (n = 3,700); AID 1713, 2009;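 active = thallium flux slope above the same plate's solvent-only control mean plus 3 SD; inconclusive = the two replicate wells disagree; inactive = no significant difference from solvent-only control wells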
KCC2 bumet counter: thallium flux persisting under bumetanide in KCC2 cells, confirmation, counter-screen for KCC2 modulator project, cell-based, HEK293 KCC2, FluoZin2, secondary assay 3; shares compounds with Cl transport mod; HEK293-KCC2 + bumetanide/ouabain; hits give high values; actives 49% (n = 3,700); normalized thallium flux at 10 µM;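 active = thallium entry rate above the same plate's blocked-transporter control wells by more than 3 SD; inconclusive = the two repeat wells disagree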;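 also: raw slope of fluorescence over initial fluorescence between 10 and 20 s after thallium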
KCC2 sec2: KCC2 modulators without ouabain present, confirmation, cell-based, HEK293 KCC2, thallium flux, FluoZin2, secondary assay 2 | shares compounds with Cl transport mod | thallium flux FluoZin2 fluorescence; actives lie on both sides; F/F0 rise rate, 10–20 s post-thallium | normalized thallium flux at 10 µM | actives 23% (n = 3,700);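 active = thallium flux slope more than 3 SD above or below the plate's solvent-only control mean, mostly below; inconclusive = the two repeat wells disagreed; inactive = no significant shift from solvent-only controls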;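 also: raw slope with 0.1% DMSO as baseline and bumetanide as block control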
HEK counter1: thallium flux modulation in parental HEK cells, confirmation, counter-screen for KCC2 modulator project, cell-based, counterscreen 1; shares compounds with Cl transport mod; HEK293 parental cells, thallium flux FluoZin2, ouabain; baseline-ratio fluorescence slope, 10–20 s after thallium; thallium flux rate (normalised fluorescence) at 10 µM; actives 46% (n = 3,700);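 active = thallium flux rate significantly above the same plate's solvent-only control wells, beyond their mean plus 3 SD; inconclusive = the two replicate wells gave conflicting results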
KCC2 retest ouab: KCC2 inhibitors and activators, ouabain retest, confirmation, HEK-KCC2 cells | shares compounds with Cl transport mod | HEK293-KCC2, thallium flux FluoZin2 fluorescence; bidirectional: low = inhibitor, high = activator | raw Tl+ flux slope (below DMSO = inhibition, above = activation) at 10 µM | actives 48% (n = 3,700) | AID 1717, 2009;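 active = thallium flux slope beyond 3 SD from same-plate DMSO control mean in most replicates, usually higher, sometimes lower; inconclusive = repeat tests gave conflicting results; inactive = no significant difference from controls in most replicates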;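 also: slope of initial-normalized fluorescence between seconds 10 and 20 after thallium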
HEK293 Tl flux2: native HEK Tl+ uptake effects, second counter-screen – HEK cells, counterscreen 2, counter-screen for KCC2 modulator project, confirmation; thallium flux slope at 10 µM; actives 33% (n = 3,700); HEK293 parental, thallium flux FluoZin-2 fluorescence slope; shares compounds with Cl transport mod;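 active = thallium flux slope above the same plate's solvent-control mean plus 3 SD in both duplicate wells; inconclusive = duplicate wells that disagreed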;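 also: run without ouabain in cells lacking the KCC2 cotransporter; slope of fluorescence scaled to its starting value between 10 and 20 s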
An asterisk follows results filed as active.

For Cc1c(C(=O)OCC[N+]2(C)CCCCC2)oc2ccccc12 the results were Cl transport mod 0.21, Mdm2 ligase inh 5, PKD1 kinase inh -4, p97 inhibitor 8, Redox H2O2 prof -1 and ROMK primary -0.11.
`CC1=NN(c2nc(-c3ccc(C)cc3)cs2)C(=O)C1N=Nc1cccc(O)c1` (centres undefined) gave Cl transport mod -1.4, Mdm2 ligase inh 19, PKD1 kinase inh -5, p97 inhibitor 12, Redox H2O2 prof -2 and ROMK primary 0.99.
For CCC1=NN2C(=N)/C(=C\c3cccn3-c3c(C)cccc3C)C(=O)N=C2S1 the results were Cl transport mod 9*, Mdm2 ligase inh -7, PKD1 kinase inh 1, p97 inhibitor 3, Redox H2O2 prof -1, ROMK primary -1.2, KCC2 secondary inconclusive, KCC2 bumet counter 0.028*, KCC2 sec2 0.036, HEK counter1 0.032*, KCC2 retest ouab 0.03* and HEK293 Tl flux2 0.015*.
`O=C(Cc1csc(-c2ccccc2)n1)NCc1ccc(F)cc1` gave Cl transport mod -5.2*, Mdm2 ligase inh -10, PKD1 kinase inh 0, p97 inhibitor -4, Redox H2O2 prof 0, KCC2 secondary 0.0091, KCC2 bumet counter 0.0062, KCC2 sec2 0.03*, HEK counter1 0.0036, KCC2 retest ouab 0.016* and HEK293 Tl flux2 0.011.
`Cc1ccc2c(c1)[nH]c1c(N3CCN(Cc4ccccc4)CC3)ncnc12` gave Cl transport mod -0.37, PKD1 kinase inh 3, p97 inhibitor 7 and Redox H2O2 prof -1.
For C=CCn1c(Sc2ccccc2)nc2c1c(=O)[nH]c(=O)n2C the results were Cl transport mod 0.34, Mdm2 ligase inh -3, PKD1 kinase inh -5, p97 inhibitor 2 and Redox H2O2 prof 0.
CCOC(=O)C1(Cc2ccccc2C)CCCN(Cc2cn(C)nc2C)C1 (centres undefined) was read as Cl transport mod 0.39, Mdm2 ligase inh -12, PKD1 kinase inh -1, p97 inhibitor -2, Redox H2O2 prof -1 and ROMK primary 0.89.
Screening COCCn1nnnc1C(CC(C)C)N1CCN(C(=O)c2ccco2)CC1 (centres undefined) returned Cl transport mod 7.5*, Mdm2 ligase inh -1, PKD1 kinase inh -11, p97 inhibitor 1, Redox H2O2 prof -2, KCC2 secondary 0.0064, KCC2 bumet counter 0.0046, KCC2 sec2 0.032, HEK counter1 0.0085, KCC2 retest ouab 0.019 and HEK293 Tl flux2 0.0099.
`CCOC(=O)c1c(C)c(C)n(Cc2ccc(OC)c(OC)c2)c1C` gave Cl transport mod -3.2, Mdm2 ligase inh -4, PKD1 kinase inh -6, p97 inhibitor -4, Redox H2O2 prof -1 and ROMK primary -1.9.
CCCn1c(=O)c2ccccc2n2c(SCCOc3ccccc3)nnc12 was read as Cl transport mod -4.9*, Mdm2 ligase inh -15, PKD1 kinase inh -2, p97 inhibitor 2, Redox H2O2 prof 0, KCC2 secondary 0.0058, KCC2 bumet counter 0.0028*, KCC2 sec2 inconclusive, HEK counter1 0.0047*, KCC2 retest ouab inconclusive and HEK293 Tl flux2 0.0077*.
`CCOC(=O)CNC(=O)c1sc(NC(=O)c2ccccc2F)nc1C` gave Cl transport mod 0.41, Mdm2 ligase inh -34, PKD1 kinase inh 3, p97 inhibitor -10 and Redox H2O2 prof -3.
`COC(=O)c1sc(-c2ccc(C(C)(C)C)cc2)cc1NC(=O)CSCC(=O)O` gave Cl transport mod -0.73, Mdm2 ligase inh -1, p97 inhibitor -10 and ROMK primary 0.73.
CCN(CC)CCCOc1ccc(C)cc1Br was read as Mdm2 ligase inh -7, PKD1 kinase inh 3, p97 inhibitor -4, Redox H2O2 prof 0, ROMK primary 0.042, KCC2 secondary 0.0069, KCC2 bumet counter 0.0049, KCC2 sec2 0.027, HEK counter1 inconclusive, KCC2 retest ouab 0.018 and HEK293 Tl flux2 0.011.
O=C(c1ccc2c3n(nc2c1)-c1ccccc1CO3)N1CCCCC1 was read as Cl transport mod -2.5*, Mdm2 ligase inh 15, KCC2 secondary 0.0069, KCC2 bumet counter inconclusive, KCC2 sec2 0.032, HEK counter1 0.0076, KCC2 retest ouab 0.02 and HEK293 Tl flux2 0.0098.
Screening COc1ccc(C)cc1NC(=O)COCC(=O)O returned Mdm2 ligase inh -8, PKD1 kinase inh -6, p97 inhibitor 2 and Redox H2O2 prof 2.
